Active and inactive are the calls of the source. No cut-off for these calls is given here.
Columns and labels:
[1] = molecular target: Toll-like receptor 3 (Homo sapiens) (UniProt O15455); assay: Activation of human TLR3 expressed in HEK293 assessed as induction of NF-kappaB activity reporter gene assay; format: cell-based
Splenocyte = assay: Immunomodulatory activity in C57BL/6 mouse splenocytes bearing TLR7 receptor assessed as IL12 release at 100 ug/ml after 24 hrs by ELISA; format: functional, cell-based
In short: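 C57BL/6 splenocytes in RPMI 1640 with 10% FBS, penicillin/streptomycin, 2 mM L-glutamine, plated at 5 × 10^6 cells/mL; compounds in PBS added, 37 °C for 24 h. Supernatant IL-12 and IL-6 by ELISA; representative of three independent experiments.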

[2] = molecular target: T1, Toll-like receptor 7 (Homo sapiens) (UniProt Q9NYK1); assay: Activation of human TLR7 expressed in HEK293XL assessed as fold induction of NF-kappaB activity at 50 ug/ml after 18 hrs by reporter gene assay relative to control
T1 sequence (whole entry): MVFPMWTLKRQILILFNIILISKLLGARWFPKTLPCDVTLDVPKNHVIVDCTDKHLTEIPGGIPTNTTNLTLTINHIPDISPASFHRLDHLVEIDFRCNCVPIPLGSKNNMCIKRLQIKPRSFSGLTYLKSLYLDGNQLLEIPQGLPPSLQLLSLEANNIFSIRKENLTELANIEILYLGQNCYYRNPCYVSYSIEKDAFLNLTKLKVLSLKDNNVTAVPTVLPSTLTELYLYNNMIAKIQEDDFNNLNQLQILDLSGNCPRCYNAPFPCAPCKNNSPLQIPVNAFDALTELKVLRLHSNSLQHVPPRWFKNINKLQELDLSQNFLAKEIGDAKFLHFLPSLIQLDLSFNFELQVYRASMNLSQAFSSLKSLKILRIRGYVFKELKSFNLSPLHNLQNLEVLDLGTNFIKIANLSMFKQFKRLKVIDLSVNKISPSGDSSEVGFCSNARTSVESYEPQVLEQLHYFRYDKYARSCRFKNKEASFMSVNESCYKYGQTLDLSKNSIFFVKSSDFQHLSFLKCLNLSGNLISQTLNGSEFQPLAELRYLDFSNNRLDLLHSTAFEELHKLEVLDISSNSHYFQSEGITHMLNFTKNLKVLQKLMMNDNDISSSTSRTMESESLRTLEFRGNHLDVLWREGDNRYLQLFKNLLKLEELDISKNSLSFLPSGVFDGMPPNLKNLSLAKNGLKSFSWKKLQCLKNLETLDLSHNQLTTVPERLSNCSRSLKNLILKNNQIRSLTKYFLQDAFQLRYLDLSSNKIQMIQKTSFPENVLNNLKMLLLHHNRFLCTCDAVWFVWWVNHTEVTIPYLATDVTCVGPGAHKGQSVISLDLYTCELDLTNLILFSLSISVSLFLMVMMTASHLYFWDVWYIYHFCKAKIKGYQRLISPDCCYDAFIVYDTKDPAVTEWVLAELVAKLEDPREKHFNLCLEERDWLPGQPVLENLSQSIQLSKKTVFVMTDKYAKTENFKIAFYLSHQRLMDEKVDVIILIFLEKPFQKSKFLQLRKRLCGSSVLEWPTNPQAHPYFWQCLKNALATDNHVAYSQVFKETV
In short: (§1)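 HEK293 cells stably expressing human TLR7 or TLR8, transiently transfected with SEAP reporter plasmid; medium replaced, SIMRA compounds added, 18 h incubation. Supernatant SEAP measured by QuantiBlue; expressed as fold increase in NF-κB activity over PBS control. Tabulated data at 50 μg/mL, representative of three independent experiments.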

PBMC [3] = assay: Immunomodulatory activity in human PBMC assessed as induction of IFN-alpha at 100 ug/ml after 24 hrs
PBMC [4] = assay: Immunomodulatory activity in human PBMC assessed as induction of TNFalpha at 100 ug/ml after 24 hrs; format: functional, cell-based
In short: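 Human PBMCs plated at 5 × 10^6 cells/mL; compounds dissolved in PBS added at various concentrations, 37 °C for 24 h. Supernatant cytokines/chemokines quantified with human Luminex multiplex kit.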

[5] = molecular target: T2, Toll-like receptor 8 (Homo sapiens) (UniProt Q9NR97); assay: Activation of human TLR8 expressed in HEK293XL assessed as fold induction of NF-kappaB activity at 50 ug/ml after 18 hrs by reporter gene assay relative to control; in short: as §1
T2 sequence (whole entry): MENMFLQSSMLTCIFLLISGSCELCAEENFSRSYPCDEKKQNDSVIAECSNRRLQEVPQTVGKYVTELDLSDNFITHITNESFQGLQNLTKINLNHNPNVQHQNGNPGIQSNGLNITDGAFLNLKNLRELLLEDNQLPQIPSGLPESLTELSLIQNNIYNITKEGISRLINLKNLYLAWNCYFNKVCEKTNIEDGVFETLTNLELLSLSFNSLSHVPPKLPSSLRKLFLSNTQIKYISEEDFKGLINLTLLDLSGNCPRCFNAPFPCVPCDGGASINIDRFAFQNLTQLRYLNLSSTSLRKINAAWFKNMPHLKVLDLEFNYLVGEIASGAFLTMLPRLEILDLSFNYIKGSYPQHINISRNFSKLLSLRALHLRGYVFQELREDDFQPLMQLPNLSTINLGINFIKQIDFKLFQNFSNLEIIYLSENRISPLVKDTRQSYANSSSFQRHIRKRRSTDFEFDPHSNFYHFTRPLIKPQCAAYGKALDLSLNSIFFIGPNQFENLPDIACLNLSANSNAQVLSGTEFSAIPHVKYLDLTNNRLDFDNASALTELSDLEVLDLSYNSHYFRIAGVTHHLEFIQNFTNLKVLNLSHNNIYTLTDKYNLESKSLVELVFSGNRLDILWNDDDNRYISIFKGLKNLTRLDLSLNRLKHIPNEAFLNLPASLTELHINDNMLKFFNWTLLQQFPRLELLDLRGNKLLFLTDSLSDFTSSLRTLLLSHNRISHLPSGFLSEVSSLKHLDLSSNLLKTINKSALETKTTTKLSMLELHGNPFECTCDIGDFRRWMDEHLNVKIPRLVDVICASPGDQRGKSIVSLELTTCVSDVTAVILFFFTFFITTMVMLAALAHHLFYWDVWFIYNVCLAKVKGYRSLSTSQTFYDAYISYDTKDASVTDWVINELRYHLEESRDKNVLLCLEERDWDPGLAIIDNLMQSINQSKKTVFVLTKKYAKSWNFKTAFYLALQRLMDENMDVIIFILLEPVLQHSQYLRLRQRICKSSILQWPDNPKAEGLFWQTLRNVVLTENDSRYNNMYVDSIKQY

Toll-like receptor 3 (Homo sapiens), sequence (O15455 whole entry): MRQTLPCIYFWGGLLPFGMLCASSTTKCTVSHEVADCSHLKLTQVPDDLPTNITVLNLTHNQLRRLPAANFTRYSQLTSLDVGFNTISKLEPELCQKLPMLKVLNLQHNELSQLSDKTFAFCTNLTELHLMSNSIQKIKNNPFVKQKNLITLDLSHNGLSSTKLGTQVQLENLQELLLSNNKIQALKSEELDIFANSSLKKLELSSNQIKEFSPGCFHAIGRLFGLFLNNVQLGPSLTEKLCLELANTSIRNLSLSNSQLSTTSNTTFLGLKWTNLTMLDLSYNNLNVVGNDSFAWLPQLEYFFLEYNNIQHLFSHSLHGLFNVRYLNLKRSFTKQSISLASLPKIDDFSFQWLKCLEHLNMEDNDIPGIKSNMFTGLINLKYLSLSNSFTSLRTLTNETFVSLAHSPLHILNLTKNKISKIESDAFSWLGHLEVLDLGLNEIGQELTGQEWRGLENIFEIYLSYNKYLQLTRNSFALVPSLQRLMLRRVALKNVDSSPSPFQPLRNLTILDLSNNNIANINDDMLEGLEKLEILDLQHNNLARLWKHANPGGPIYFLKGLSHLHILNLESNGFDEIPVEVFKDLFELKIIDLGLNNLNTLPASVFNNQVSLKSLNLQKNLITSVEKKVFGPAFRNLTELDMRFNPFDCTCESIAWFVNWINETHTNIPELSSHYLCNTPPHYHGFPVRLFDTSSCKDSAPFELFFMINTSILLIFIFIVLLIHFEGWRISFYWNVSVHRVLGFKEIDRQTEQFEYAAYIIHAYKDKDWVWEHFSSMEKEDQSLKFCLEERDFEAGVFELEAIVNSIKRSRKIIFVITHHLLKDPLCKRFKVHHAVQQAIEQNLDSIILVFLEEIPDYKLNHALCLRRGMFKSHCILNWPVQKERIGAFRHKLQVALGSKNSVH

Compound | Activity [1] | Activity (Splenocyte) | fold change (FC) [2] | IFN-alpha (PBMC [3]) [pg/mL] | Activity (PBMC [4]) [pg/mL] | fold change (FC) [5]
Nc1ccn([C@@H]2O[C@H](COP(=O)(S)O[C@H]3[C@@H](O)[C@H](n4ccc5c(=O)[nH]c(N)nc54)O[C@@H]3COP(=O)(S)O[C@H]3[C@@H](O)[C@H](n4cnc5c(N)ncnc54)O[C@@H]3COP(=O)(S)O[C@H]3[C@@H](O)[C@H](n4cnc5c(N)ncnc54)O[C@@H]3COP(=O)(S)O[C@H]3[C@@H](O)[C@H](n4ccc5c(=O)[nH]c(N)nc54)O[C@@H]3COP(=O)(S)O[C@H]3[C@@H](O)[C@H](n4ccc(=O)[nH]c4=O)O[C@@H]3COP(=O)(S)O[C@H]3[C@@H](O)[C@H](n4ccc(=O)[nH]c4=O)O[C@@H]3COP(=O)(S)O[C@H]3[C@@H](O)[C@H](n4cnc5c(N)ncnc54)O[C@@H]3COP(=O)(S)O[C@H]3[C@@H](O)[C@H](n4cnc5c(N)ncnc54)O[C@@H]3CO)[C@@H](OP(=O)(S)OC[C@H]3O[C@@H](n4ccc(=O)[nH]c4=O)[C@H](O)[C@@H]3OP(=O)(S)OC[C@H]3O[C@@H](n4ccc(=O)[nH]c4=O)[C@H](O)[C@@H]3OP(=O)(S)OCC(O)COP(=O)(S)O[C@H]3[C@@H](O)[C@H](n4ccc(=O)[nH]c4=O)O[C@@H]3COP(=O)(S)O[C@H]3[C@@H](O)[C@H](n4ccc(=O)[nH]c4=O)O[C@@H]3COP(=O)(S)O[C@H]3[C@@H](O)[C@H](n4ccc(N)nc4=O)O[C@@H]3COP(=O)(S)O[C@H]3[C@@H](O)[C@H](n4ccc5c(=O)[nH]c(N)nc54)O[C@@H]3COP(=O)(S)O[C@H]3[C@@H](O)[C@H](n4cnc5c(N)ncnc54)O[C@@H]3COP(=O)(S)O[C@H]3[C@@H](O)[C@H](n4cnc5c(N)ncnc54)O[C@@H]3COP(=O)(S)O[C@H]3[C@@H](O)[C@H](n4ccc5c(=O)[nH]c(N)nc54)O[C@@H]3COP(=O)(S)O[C@H]3[C@@H](O)[C@H](n4ccc(=O)[nH]c4=O)O[C@@H]3COP(=O)(S)O[C@H]3[C@@H](O)[C@H](n4ccc(=O)[nH]c4=O)O[C@@H]3COP(=O)(S)O[C@H]3[C@@H](O)[C@H](n4cnc5c(N)ncnc54)O[C@@H]3COP(=O)(S)O[C@H]3[C@@H](O)[C@H](n4cnc5c(N)ncnc54)O[C@@H]3CO)[C@H]2O)c(=O)n1 (some centres not stated) | inactive | Active | 25 | 95.5 | 29.3 | 1.6
Nc1ccn([C@@H]2O[C@H](COP(=O)(S)O[C@H]3[C@@H](O)[C@H](n4cnc5c(N)ncnc54)O[C@@H]3COP(=O)(S)O[C@H]3[C@@H](O)[C@H](n4cnc5c(N)ncnc54)O[C@@H]3CO)[C@@H](OP(=O)(S)OC[C@H]3O[C@@H](n4ccc(=O)[nH]c4=O)[C@H](O)[C@@H]3OP(=O)(S)OC[C@H]3O[C@@H](n4ccc5c(=O)[nH]c(N)nc54)[C@H](O)[C@@H]3OP(=O)(S)OC[C@H]3O[C@@H](n4cnc5c(N)ncnc54)[C@H](O)[C@@H]3OP(=O)(S)OC[C@H]3O[C@@H](n4ccc(N)nc4=O)[C@H](O)[C@@H]3OP(=O)(S)OC[C@H]3O[C@@H](n4ccc5c(=O)[nH]c(N)nc54)[C@H](O)[C@@H]3OP(=O)(S)OC[C@H]3O[C@@H](n4ccc(N)nc4=O)[C@H](O)[C@@H]3OP(=O)(S)OC[C@H]3O[C@@H](n4ccc(=O)[nH]c4=O)[C@H](O)[C@@H]3OP(=O)(S)OC[C@H]3O[C@@H](n4ccc(=O)[nH]c4=O)[C@H](O)[C@@H]3OP(=O)(S)OCC(O)COP(=O)(S)O[C@H]3[C@@H](O)[C@H](n4ccc(=O)[nH]c4=O)O[C@@H]3COP(=O)(S)O[C@H]3[C@@H](O)[C@H](n4ccc(=O)[nH]c4=O)O[C@@H]3COP(=O)(S)O[C@H]3[C@@H](O)[C@H](n4ccc(N)nc4=O)O[C@@H]3COP(=O)(S)O[C@H]3[C@@H](O)[C@H](n4ccc5c(=O)[nH]c(N)nc54)O[C@@H]3COP(=O)(S)O[C@H]3[C@@H](O)[C@H](n4ccc(N)nc4=O)O[C@@H]3COP(=O)(S)O[C@H]3[C@@H](O)[C@H](n4cnc5c(N)ncnc54)O[C@@H]3COP(=O)(S)O[C@H]3[C@@H](O)[C@H](n4ccc5c(=O)[nH]c(N)nc54)O[C@@H]3COP(=O)(S)O[C@H]3[C@@H](O)[C@H](n4ccc(=O)[nH]c4=O)O[C@@H]3COP(=O)(S)O[C@H]3[C@@H](O)[C@H](n4ccc(N)nc4=O)O[C@@H]3COP(=O)(S)O[C@H]3[C@@H](O)[C@H](n4cnc5c(N)ncnc54)O[C@@H]3COP(=O)(S)O[C@H]3[C@@H](O)[C@H](n4cnc5c(N)ncnc54)O[C@@H]3CO)[C@H]2O)c(=O)n1 (some centres not stated) | inactive | Active | 21.5 | 292 | 20.3 | 0.4

From ChEMBL document CHEMBL1154352, “Toll-like receptor 7 selective synthetic oligoribonucleotide agonists: synthesis and structure-activity relationship studies” (J Med Chem, 2009)
